Assay type in all cases: functional
In assay [1] the test system is Stenotrophomonas maltophilia. The experiment in a line: Antimicrobial activity against ampD1-deficient Stenotrophomonas maltophilia KJ by twofold serial agar dilution method. The method, boiled down:
(§1)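 MICs by standard twofold serial agar dilution following CLSI guidelines, done in triplicate. Strains were wild-type clinical isolate KJ, which produces L1 and L2 β-lactamases, and its isogenic ampDI, ampDII and ampDI/ampDII deletion mutants. For cefepime, imipenem and meropenem, MICs were instead read from Etest strips per the manufacturer's instructions.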
For orientation: In agar dilution the substance is mixed into plates at graded concentrations.

Assay [2] relates to Stenotrophomonas maltophilia. The experiment in a line: Antimicrobial activity against Stenotrophomonas maltophilia KJ by twofold serial agar dilution method. Summed up:
as §1

Assay [3] deals with Stenotrophomonas maltophilia. The experiment in a line: Antimicrobial activity against ampD2-deficient Stenotrophomonas maltophilia KJ by twofold serial agar dilution method. The method, boiled down: as §1
The test system of assay [4] is Stenotrophomonas maltophilia. The experiment in a line: Antimicrobial activity against ampD1-, ampD2-deficient Stenotrophomonas maltophilia KJ by twofold serial agar dilution method. The method, boiled down:
as §1

Drawing on ChEMBL document CHEMBL1649514, “AmpDI is involved in expression of the chromosomal L1 and L2 beta-lactamases of Stenotrophomonas maltophilia” (2009), this text covers MIC for nine compounds.

The structures appear in SMILES notation. In brackets after ≈: the same amount, converted by molar mass.

For orientation: MIC means the lowest concentration that inhibits growth of the organism. A lower MIC goes with greater potency. For `C[C@H]1[C@H](NC(=O)/C(=N\OC(C)(C)C(=O)O)c2csc(N)n2)C(=O)N1S(=O)(=O)O` [AZTREONAM], the minimum inhibitory concentration (MIC) in assay [1], in assay [2], in assay [3] and in assay [4] was greater than 2050 µg/mL in each case.

In the case of `CC1(C)S[C@@H]2[C@H](NC(=O)C(C(=O)O)c3ccccc3)C(=O)N2[C@H]1C(=O)O` (stereo partly specified) [CARBENICILLIN], the MIC in assay [1], in assay [2], in assay [3] and in assay [4] was 1020 µg/mL (≈ 2710 µM) each time.

Turning to `CO/N=C(\C(=O)N[C@@H]1C(=O)N2C(C(=O)[O-])=C(C[N+]3(C)CCCC3)CS[C@H]12)c1csc(N)n1` [CEFEPIME], the MIC worked out at 96 µg/mL (≈ 200 µM) in assay [1], 64 µg/mL (≈ 133 µM) in assay [2], 64 µg/mL (≈ 133 µM) in assay [3] and 96 µg/mL (≈ 200 µM) in assay [4].

Turning to `CO[C@@]1(NC(=O)Cc2cccs2)C(=O)N2C(C(=O)O)=C(COC(N)=O)CS[C@@H]21` [CEFOXITIN], the MIC in assay [1], in assay [2], in assay [3] and in assay [4] was 1020 µg/mL (≈ 2400 µM) each time.

Take `CO/N=C(\C(=O)N[C@@H]1C(=O)N2C(C(=O)O)=C(CSc3nc(=O)c(O)nn3C)CS[C@H]12)c1csc(N)n1` [CEFTRIAXONE]: the MIC in assay [1], in assay [2], in assay [3] and in assay [4] was 256 µg/mL (≈ 462 µM) in each case.

With `CO/N=C(\C(=O)N[C@@H]1C(=O)N2C(C(=O)O)=C(COC(N)=O)CS[C@H]12)c1ccco1` [CEFUROXIME], the MIC in assay [1], in assay [2], in assay [3] and in assay [4] was 2050 µg/mL (≈ 4830 µM) throughout.

On to `C[C@@H](O)[C@H]1C(=O)N2C(C(=O)O)=C(SCCNC=N)C[C@H]12` [IMIPENEM ANHYDROUS], for which the MIC in assay [1], in assay [2], in assay [3] and in assay [4] was greater than 32 µg/mL throughout.

For `C[C@@H](O)[C@H]1C(=O)N2C(C(=O)O)=C(S[C@@H]3CN[C@H](C(=O)N(C)C)C3)[C@H](C)[C@H]12` [MEROPENEM], the MIC in assay [1], in assay [2], in assay [3] and in assay [4] was greater than 32 µg/mL throughout.

Turning to `CCN1CCN(C(=O)N[C@@H](C(=O)N[C@@H]2C(=O)N3[C@@H]2SC(C)(C)[C@@H]3C(=O)O)c2ccccc2)C(=O)C1=O` [PIPERACILLIN], the MIC in assay [1], in assay [2], in assay [3] and in assay [4] was 1020 µg/mL (≈ 1980 µM) throughout.
